Assay results published in ChEMBL document CHEMBL1133723, “Developing a dynamic pharmacophore model for HIV-1 integrase” (J Med Chem, 2000).
*1 amine or outer side, *2 acyl side, *3 side chain or, on linkers, in order; H or OH if unused. Where a SMILES comes first, the peptide text is derived from it. Bridges are numbered along the chain shown (N, C = ends). [ ]: non-standard residue; d: D form. The star is where a group is joined. X1 = NC1=N[C@@H]([C@H](N[*:1])C(=O)[*:2])C[C@H](O)N1; ΔAla(Z-3-ureido) = NC(=O)N/C=C(\N)C(=O)O; AMC = Cc1cc(=O)oc2cc(N*)ccc12; β3hOrn = NCCC[C@H](N)CC(=O)*; Dap = NC[C@H](N)C(=O)O

Tests used:
[1] = biological target: Human immunodeficiency virus type 1 integrase (Human immunodeficiency virus 1) (UniProt Q7ZJM1); settings: at 1 mM
[2] = biological target: Human immunodeficiency virus type 1 integrase (Human immunodeficiency virus 1) (UniProt Q7ZJM1); settings: at 200 µM
[3] = biological target: T1, Human immunodeficiency virus type 1 integrase (Human immunodeficiency virus 1, UniProt Q7ZJM1)
[4] = biological target: T1, Human immunodeficiency virus type 1 integrase; remark: listed apart in the source
[5] = biological target: Human immunodeficiency virus type 1 integrase (Human immunodeficiency virus 1) (UniProt Q7ZJM1); assay: Inhibitory activity against HIV-1 integrase at 1 mM
How it was run: (§1)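 Integration reaction with HIV-1 integrase, run as in an earlier published method except for the detection step. The integration product was detected with digoxygenin-labelled oligonucleotides and an anti-digoxygenin antibody conjugated to horseradish peroxidase. Compounds were tested at 1 mM, 200 µM and 25 µM.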

[6] = biological target: Human immunodeficiency virus type 1 integrase (Human immunodeficiency virus 1) (UniProt Q7ZJM1); assay: Inhibitory activity against HIV-1 integrase at 200 uM
How it was run: as §1

[7] = biological target: Human immunodeficiency virus type 1 integrase (Human immunodeficiency virus 1) (UniProt Q7ZJM1); assay: Inhibition against HIV-1 integrase at 25 uM
How it was run: as §1

[8] = biological target: Human immunodeficiency virus type 1 integrase (Human immunodeficiency virus 1) (UniProt Q7ZJM1); assay: Inhibitory activity against HIV-1 integrase at 25 uM
How it was run: as §1

For `N=C(N)NCCCC(NC(N)=O)C(=O)O` (single isomer, unassigned), the inhibition [1] was less than 50% and the inhibition [2] was less than 50%.
`Cc1cccc2c1C(O)=C1C(=O)C3C(O)=C(C(=O)NCNC(CO)(CO)CO)C(=O)[C@@H](N(C)C)[C@@H]3C[C@@H]1C2(C)O` (stereo partly drawn) gave an IC50 [3] of 1100 nM and an IC50 [4] of 500 nM.
`O=P(O)(O)O[C@@H]1O[C@H](CO)[C@@H](O)[C@H](O)[C@H]1O` showed an inhibition [5] of less than 50% and an inhibition [6] of less than 50%.
`CCCCCCCCCCCCC/C=C/C(O)C(N)CO[C@@H]1O[C@H](CO)[C@H](O)[C@H](O)[C@H]1O` (stereo partly drawn) showed an inhibition [7] of less than 50%, an inhibition [1] greater than 50% and an inhibition [2] of less than 50%.
Work on `O=C(NC(CO)(CO)CO)C(=O)NC(CO)(CO)CO` yielded an inhibition [5] of less than 50% and an inhibition [6] of less than 50%.
`NCCC[C@H](N)CC(=O)N[C@H]1CNC(=O)[C@H]([C@H]2C[C@H](O)NC(N)=N2)NC(=O)/C(=C/NC(N)=O)NC(=O)[C@H](CO)NC(=O)[C@H](CO)NC1=O` (β3hOrn-[Dap]SS[ΔAla(Z-3-ureido)][X1]; lactam 1-C) showed an inhibition [1] of less than 50% and an inhibition [2] of less than 50%.
With `OC[C@H]1O[C@H](OC[C@H]2OC(O)[C@H](O)[C@@H](O)[C@@H]2O)[C@H](O)[C@@H](O)[C@@H]1O` (stereo partly drawn) the inhibition [5] was less than 50% and the inhibition [6] was less than 50%.
`CC(C)C[C@@H](C=O)NC(=O)N[C@H](C(=O)N[C@@H](CCC(N)=O)C(=O)N[C@@H](C)C=O)[C@@H]1CCN=C(N)N1` was tested, and the inhibition [1] was less than 50% and the inhibition [2] was less than 50%.
In the case of `O=C(CCc1ccc(O)c(O)c1)c1ccc(O)c(O)c1O`, the IC50 [3] is reported as 1700 nM and the IC50 [4] is reported as 1000 nM.
For `N=C(N)NCCCCNCCCNC(=N)N`, the inhibition [5] was less than 50% and the inhibition [6] was less than 50%.
In the case of `O=C(/C=C\c1ccc(O)c(O)c1)OC1CC(O)(C(=O)O)CC(OC(=O)/C=C\c2ccc(O)c(O)c2)C1O` (stereo not drawn), the IC50 [3] is reported as 640 nM and the IC50 [4] is reported as 660 nM.
`Cc1cc(=O)oc2cc(NC(=O)[C@H](CCCN=C(N)N)NC(=O)CN)ccc12` (H-Gly-Arg-{AMC}) gave an inhibition [1] of less than 50% and an inhibition [2] of less than 50%.
For `Cc1cccc2c1C(O)=C1C(=O)C3C(O)=C(C(=O)NCN4CCN(C(=N)N=C(N)N)CC4)C(=O)[C@@H](N(C)C)[C@@H]3C[C@@H]1C2(C)O` (stereo partly drawn), the IC50 [3] was 900 nM and the IC50 [4] was 300 nM.
For `CCNC(=O)[C@H](CCCCN(N)N)NC(=O)CNC(=O)[C@H](CC(C)C)NC(=O)[C@@H](NC(=O)[C@H](O)[C@@H](O)[C@H](O)[C@H](O)CO)C(C)C`, the inhibition [1] was less than 50% and the inhibition [2] was less than 50%.
`OCCNCCNC(O)C(O)CO` (stereo not drawn) showed an inhibition [1] of less than 50% and an inhibition [2] of less than 50%.
With `CN[C@@H]1[C@H](OC2[C@@H](OC3[C@@H](N=C(N)N)[C@H](O)[C@@H](N=C(N)N)[C@H](O)[C@H]3O)O[C@@H](C)[C@]2(O)CO)O[C@@H](CO)[C@H](O)[C@H]1O` (stereo partly drawn) the inhibition [5] was less than 50% and the inhibition [6] was less than 50%.
Work on `COC(=O)C1(O)C[C@H](O)[C@@H](NC(C)=O)[C@H]([C@H](O)[C@H](O)CO)O1` (stereo partly drawn) yielded an inhibition [5] of less than 50% and an inhibition [6] of less than 50%.
For `OC[C@H]1O[C@@H](SC2O[C@H](CO)[C@H](O)[C@H](O)[C@H]2O)[C@H](O)[C@@H](O)[C@H]1O` (stereo partly drawn), the inhibition [1] was less than 50% and the inhibition [2] was less than 50%.
Molecule `CN[C@@H]1[C@H](O[C@H]2[C@H](O[C@H]3[C@H](O)[C@@H](O)[C@H](N=C(N)N)[C@@H](O)[C@@H]3N=C(N)N)O[C@@H](C)[C@]2(O)C=O)O[C@@H](CO)[C@H](O)[C@H]1O` has an inhibition [1] of less than 50% and an inhibition [2] of less than 50%.
For `N=C(NCCCCCCNC(=N)NC(=N)Nc1ccc(Cl)cc1)NC(=N)Nc1ccc(Cl)cc1`, the inhibition [8] was less than 50%, the inhibition [5] was greater than 50% and the inhibition [6] was less than 50%.
`C[Si](C)(C)C` gave an IC50 [3] of 17000 nM and an IC50 [4] of 5000 nM.
With `O=C(/C=C\c1ccc(O)c(O)c1)OC1C(O)CC(OC(=O)/C=C\c2ccc(O)c(O)c2)(C(=O)O)CC1O` (stereo not drawn) the IC50 [3] was 9500 nM and the IC50 [4] was 7800 nM.
Molecule `NC(N)=Nc1nc(CSCC/C(N)=N/S(N)(=O)=O)cs1` has an inhibition [1] of less than 50% and an inhibition [2] of less than 50%.
Molecule `O=c1c(O)cccc2cc(O)c(O)c(O)c12` [PURPUROGALLIN] has an IC50 [3] of 2100 nM.
In the case of `O=C1c2c(O)ccc(O)c2C(=O)c2c(NCCNCCO)ccc(NCCNCCO)c21` [MITOXANTRONE], the IC50 [3] is reported as 3800 nM and the IC50 [4] is reported as 8000 nM.
With `Cc1cc(O)c2c(=O)c3c(O)cc(O)c4c5c(O)cc(O)c6c(=O)c7c(O)cc(C)c8c1c2c(c34)c(c78)c65` [HYPERICIN] the IC50 [3] was 10000 nM.
In the case of `COc1cccc2c1C(=O)c1c(O)c3c(c(O)c1C2=O)C[C@@](O)(C(=O)CO)C[C@@H]3O[C@H]1C[C@H](N)[C@H](O)[C@H](C)O1` [DOXORUBICIN], the IC50 [3] is reported as 900 nM and the IC50 [4] is reported as 2400 nM.
For `C[C@@H]1O[C@@H](OC2C[C@](O)(C(=O)CO)Cc3c(O)c4c(c(O)c32)C(=O)c2c(O)cccc2C4=O)C[C@H](N)[C@@H]1O` (stereo partly drawn), the IC50 [3] was 2300 nM and the IC50 [4] was 4100 nM.
`Cc1cccc2c1C(O)=C1C(=O)C3C(O)=C(C(=O)NNC4(C(=O)O)CCCC4)C(=O)[C@@H](N(C)C)[C@@H]3C[C@@H]1C2(C)O` (stereo partly drawn) was tested, and the IC50 [3] was 1200 nM and the IC50 [4] was 3600 nM.
